Data set [1] has as its system MDCK. As to the kind of experiment: Cytotoxicity against dog MDCK cells assessed as alteration of cell morphology up to 100 uM by microscopic analysis. The data set is classed as cell-based, Canis lupus familiaris. The essentials:
(§1)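 Uninfected host-cell cultures were exposed to compound and examined by microscopy. Cytotoxicity was expressed as the minimum cytotoxic concentration (MCC) causing a microscopically detectable alteration of normal cell morphology.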

Data set [2] in a line: Cytotoxicity against cat CRFK cells assessed as alteration of cell morphology up to 100 uM by microscopic analysis. The data set is classed as cell-based, Felis catus. In short, it runs like this: as §1
Data set [3] has as its system Vero. As to the kind of experiment: Cytotoxicity against african green monkey Vero cells assessed as alteration of cell morphology up to 100 uM by microscopic analysis. The data set is classed as cell-based. The note with it: chlorocebus sabaeus. In short, it runs like this: as §1
Data set [4] concerns HeLa. As to the kind of experiment: Cytotoxicity against human HeLa cells assessed as alteration of cell morphology up to 100 uM by microscopic analysis. It counts as cell-based. In short, it runs like this:
as §1

The test system of data set [5] is HEL. The experiment in a line: Cytotoxicity against human HEL cells assessed as alteration of cell morphology up to 100 uM by microscopic analysis. The data set is classed as cell-based. The essentials:
as §1

The test system of data set [6] is Human immunodeficiency virus 2. The experiment in a line: Antiviral activity against Human immunodeficiency virus 2 ROD infected in human CEM cells assessed as reduction of virus-induced giant cell formation at 250 uM after 4 to 5 days. It counts as functional, organism-based. To be noted: CCRF-CEM. The essentials:
(§2)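 CEM cells at 3 × 10^5 cells/mL were infected with HIV at 100 CCID50 per mL in the presence of compound dilutions. They were held 4–5 days at 37 °C in humidified CO2. Syncytium (giant cell) formation was scored microscopically, and EC50 was taken as the concentration inhibiting giant cell formation by 50%.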

Data set [7] relates to Human immunodeficiency virus 1. The experiment in a line: Antiviral activity against Human immunodeficiency virus 1 3B infected in human CEM cells assessed as reduction of virus-induced giant cell formation at 250 uM after 4 to 5 days. It counts as functional, organism-based. The note with it: CCRF-CEM. In short, it runs like this: as §2
Data set [8] concerns Feline coronavirus. As to the kind of experiment: Antiviral activity against Feline coronavirus infected in cat CRFK cells assessed as reduction of virus-induced cytopathogenicity at 250 uM. It counts as functional, organism-based.
The test system of data set [9] is Felid alphaherpesvirus 1. As to the kind of experiment: Antiviral activity against Feline herpes virus infected in cat CRFK cells assessed as reduction of virus-induced cytopathogenicity at 250 uM. The data set is classed as functional, organism-based.
Data set [10] relates to Influenza B virus. As to the kind of experiment: Antiviral activity against Influenza B virus infected in dog MDCK cells assessed as reduction of virus-induced cytopathogenicity at 250 uM. The data set is classed as functional, organism-based. In short, it runs like this: (§3)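 Confluent cell monolayers were infected with 100 CCID50 of virus while exposed to varying compound concentrations. Cytopathicity was scored once it was complete in untreated infected controls. EC50 was taken as the concentration that reduced virus-induced cytopathogenicity by 50%.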

In data set [11] the test system is Influenza A virus. The experiment in a line: Antiviral activity against Influenza A virus H3N2 infected in dog MDCK cells assessed as reduction of virus-induced cytopathogenicity at 250 uM. The data set is classed as functional, organism-based. The essentials: as §3
The subject of data set [12] is Influenza A virus. As to the kind of experiment: Antiviral activity against Influenza A virus H1N1 infected in dog MDCK cells assessed as reduction of virus-induced cytopathogenicity at 250 uM. The data set is classed as functional, organism-based. The essentials:
as §3

Data set [13] deals with Punta Toro virus. The experiment in a line: Antiviral activity against Punta Toro virus infected in african green monkey Vero cells assessed as reduction of virus-induced cytopathogenicity at 250 uM. It counts as functional, organism-based. In short, it runs like this: (§4)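 Confluent monolayers (HEL fibroblasts, Vero, or HeLa cells as listed) were infected with 100 CCID50 of virus in the presence of varying compound concentrations. Virus-induced cytopathicity or plaque formation was scored once cytopathicity was complete in untreated infected controls. EC50 was taken as the concentration reducing cytopathogenicity or plaque formation by 50%.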

Data set [14] has as its system Sindbis virus. The experiment in a line: Antiviral activity against Sindbis virus infected in african green monkey Vero cells assessed as reduction of virus-induced cytopathogenicity at 250 uM. The data set is classed as functional, organism-based. In short, it runs like this: as §4
For data set [15], the system named is Coxsackievirus B4. As to the kind of experiment: Antiviral activity against Coxsackievirus B4 infected in african green monkey Vero cells assessed as reduction of virus-induced cytopathogenicity at 250 uM. The data set is classed as functional, organism-based. In short, it runs like this: as §4
The subject of data set [16] is Mammalian orthoreovirus 1. The experiment in a line: Antiviral activity against Reovirus 1 infected in african green monkey Vero cells assessed as reduction of virus-induced cytopathogenicity at 250 uM. It counts as functional, organism-based. In short, it runs like this:
as §4

Data set [17] deals with Human respirovirus 3. The experiment in a line: Antiviral activity against Parainfluenza virus 3 infected in african green monkey Vero cells assessed as reduction of virus-induced cytopathogenicity at 250 uM. It counts as functional, organism-based. In short, it runs like this: as §4
For data set [18], the system named is Respiratory syncytial virus. As to the kind of experiment: Antiviral activity against Respiratory syncytial virus long infected in human HeLa cells assessed as reduction of virus-induced cytopathogenicity at 250 uM. It counts as functional, organism-based. In short, it runs like this:
as §4

Data set [19] deals with Vesicular stomatitis virus. The experiment in a line: Antiviral activity against Vesicular stomatitis virus infected in human HeLa cells assessed as reduction of virus-induced cytopathogenicity at 250 uM. The data set is classed as functional, organism-based. In short, it runs like this: as §3
Data set [20] deals with Human alphaherpesvirus 1. The experiment in a line: Antiviral activity against thymidine kinase-deficient, ACV-resistant Herpes simplex virus 1 KOS infected in human HEL cells assessed as reduction of virus-induced cytopathogenicity at 250 uM. The data set is classed as functional, organism-based. The essentials:
as §3

The test system of data set [21] is Vesicular stomatitis virus. The experiment in a line: Antiviral activity against Vesicular stomatitis virus infected in human HEL cells assessed as reduction of virus-induced cytopathogenicity at 250 uM. It counts as functional, organism-based. In short, it runs like this: as §3
Data set [22] deals with Human alphaherpesvirus 2. The experiment in a line: Antiviral activity against Herpes simplex virus 2 G infected in human HEL cells assessed as reduction of virus-induced cytopathogenicity at 250 uM. It counts as functional, organism-based. The note with it: strain G. In short, it runs like this:
as §4

Data set [23] concerns Human alphaherpesvirus 1. As to the kind of experiment: Antiviral activity against Herpes simplex virus 1 KOS infected in human HEL cells assessed as reduction of virus-induced cytopathogenicity at 250 uM. It counts as functional, organism-based. The essentials:
as §4

Active and inactive are the calls of the source. How the calls were made is not given here.

Regarding `CCOP(=O)(OCC)[C@@H]1C[C@H](C(=O)Nc2cccc(C(C)=O)c2)ON1C` (racemic), the Activity result in data set [1], in [2], in data set [3], in data set [4] and in [5] was “Non-toxic” each time. Also, the inhibition result in [6], in [7], in data set [8], in data set [9], in [10] and in data set [11] was “inactive” throughout. The inhibition result in data set [12], in data set [13], in [14], in [15], in data set [16] and in data set [17] was “inactive” each time. The inhibition entry in [18], in [19], in [20], in [21], in [22] and in [23] was “inactive” throughout.

Take `CCOP(=O)(OCC)[C@H]1C[C@H](C(=O)Nc2cccc([N+](=O)[O-])c2)ON1C` (mixture of isomers): the Activity result in [1], in [2], in data set [3], in data set [4] and in data set [5] was “Non-toxic” each time. The inhibition result in data set [6], in data set [7], in data set [8], in [9], in data set [10] and in data set [11] was “inactive” in each case. In addition, the inhibition result in data set [12], in [13], in data set [14], in data set [15], in data set [16] and in data set [17] was “inactive” each time. The inhibition result in data set [18], in data set [19], in [20], in data set [21], in data set [22] and in [23] was “inactive” throughout.

As to `CCOc1ccc(NC(=O)[C@H]2C[C@@H](P(=O)(OCC)OCC)N(C)O2)cc1` (racemic), the Activity result in [1], in data set [2], in [3], in [4] and in data set [5] was “Non-toxic” in each case. Also, the inhibition result in data set [6], in data set [7], in [8], in data set [9], in data set [10] and in [11] was “inactive” throughout. In addition, the inhibition entry in data set [12], in data set [13], in data set [14], in [15], in [16] and in [17] was “inactive” throughout. Moreover, the inhibition result in [18], in data set [19], in data set [20], in data set [21], in data set [22] and in data set [23] was “inactive” each time.

With `CCOP(=O)(OCC)[C@H]1C[C@H](C(=O)Nc2ccc(C)cc2)ON1C` (relative stereo), the Activity entry in data set [1], in data set [2], in data set [3], in data set [4] and in [5] was “Non-toxic” in each case. Besides, the inhibition entry in [6], in [7], in data set [8], in data set [9], in data set [10] and in data set [11] was “inactive” in each case. The inhibition result in data set [12], in [13], in [14], in data set [15], in data set [16] and in data set [17] was “inactive” in each case. The inhibition result in data set [18], in data set [19], in data set [20], in [21], in data set [22] and in data set [23] was “inactive” in each case.

On to `CCOP(=O)(OCC)[C@H]1C[C@H](C(=O)Nc2ccc(F)cc2)ON1C` (racemic), for which the Activity entry in data set [1], in data set [2], in [3], in [4] and in data set [5] was “Non-toxic” each time. For the same compound, the inhibition entry in data set [6], in [7], in [8], in data set [9], in data set [10] and in [11] was “inactive” in each case. The inhibition result in data set [12], in data set [13], in data set [14], in [15], in data set [16] and in data set [17] was “inactive” in each case. Further, the inhibition result in [18], in [19], in data set [20], in data set [21], in data set [22] and in [23] was “inactive” throughout.

For the compound `CCOP(=O)(OCC)[C@H]1C[C@H](C(=O)Nc2ccc([N+](=O)[O-])cc2)ON1C` (mixture of isomers), the Activity result in data set [1], in data set [2], in data set [3], in [4] and in data set [5] was “Non-toxic” each time. The inhibition entry in [6], in [7], in [8], in data set [9], in data set [10] and in data set [11] was “inactive” in each case. Further, the inhibition result in [12], in data set [13], in data set [14], in [15], in data set [16] and in data set [17] was “inactive” throughout. The inhibition result in [18], in [19], in data set [20], in [21], in data set [22] and in [23] was “inactive” throughout.
